High-throughput results: PubChem BioAssay, several laboratories
Casp6 inh: inhibitors of human caspase-6; P55212; purified caspase-6, Z-VEID-R110 cleavage fluorescence; 350,000 compounds, 0.53% hits; AID 686996; inhibition, % at 12.5 µM;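 active = mean inhibition across replicates at least about 35%, with every replicate also reaching that limit, limit read from the data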;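 note: 0% = median of neutral control wells and 100% = no fluorescence left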
Target sequence (P55212 24-179 limits assumed): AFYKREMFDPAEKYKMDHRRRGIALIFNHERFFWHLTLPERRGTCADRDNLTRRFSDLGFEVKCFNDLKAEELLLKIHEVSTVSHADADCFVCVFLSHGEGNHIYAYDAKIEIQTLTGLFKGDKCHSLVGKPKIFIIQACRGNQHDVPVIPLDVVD
Target sequence (P55212 194-293 limits assumed): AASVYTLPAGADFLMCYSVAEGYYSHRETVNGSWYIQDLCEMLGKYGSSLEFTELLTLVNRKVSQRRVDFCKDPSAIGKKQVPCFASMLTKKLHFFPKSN
LEDGF integ inh: blocks HIV-1 LEDGF/p75-dependent DNA integration | TR-FRET IN-LEDGF/p75 DNA integration, Eu/Cy5 | inhibition, % at 3.7 µM | 370,000 compounds, 0.64% hits;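 active = inhibition above the screen-wide mean plus 3 SD, cut at about 13% in these data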;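 note: signal is the Cy5 over europium emission ratio at 671 and 618 nm; 0% = plate median of compound wells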
MBD2 DNA inh: MBD2-methylated oligo binding inhibition; Q9UBB5; 370,000 compounds, 0.31% hits; inhibition, % at 4.4 µM; TR-FRET, MBD2 binding to methylated oligonucleotide; in the data active = inhibition above about 13%
NSD2 inh: blocks human histone methyltransferase NSD2 | inhibition, % at 12.5 µM | NSD2 peptide methylation, AlphaScreen, 120 min | 310,000 compounds, 0.54% hits; in the data active = inhibition above about 50%
TDP2 inh: TDP2 (human) inhibition, absorbance primary screen | O95551 | recombinant TDP2, T5PNP hydrolysis, p-nitrophenol absorbance 415 nm | inhibition, % at 12.8 µM | 370,000 compounds, 0.34% hits | AID 720702;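 active = inhibition above the mean of all tested compounds plus 3 SD, set per campaign, cut at about 25% in these data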;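 note: 0% = DMSO with enzyme and 100% = buffer with substrate but no TDP2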
Target sequence (O95551 whole entry, looked up): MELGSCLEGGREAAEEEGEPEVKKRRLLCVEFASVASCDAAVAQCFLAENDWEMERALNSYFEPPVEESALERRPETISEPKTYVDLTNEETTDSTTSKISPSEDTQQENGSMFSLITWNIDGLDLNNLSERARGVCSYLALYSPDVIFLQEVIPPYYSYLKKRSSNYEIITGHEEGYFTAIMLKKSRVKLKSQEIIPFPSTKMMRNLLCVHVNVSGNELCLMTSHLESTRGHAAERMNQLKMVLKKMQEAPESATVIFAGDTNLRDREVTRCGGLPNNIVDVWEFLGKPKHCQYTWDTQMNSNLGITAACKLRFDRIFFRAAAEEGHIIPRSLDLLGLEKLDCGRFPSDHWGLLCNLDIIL
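Incubation: 2 h at 37 °C; Test system: recombinant human TDP2; Quantity: enzyme 120 nM; Read-out basis: percent inhibition; Medium: 50 mM Tris-HCl pH 7.5 with Mg2+, KCl, DTT, BSA; Repeats: single replicate; Compound: 12.8 µM single point, 1% DMSO; Signal: epi absorbance; Reagent: 5 mM T5PNP chromogenic substrate; Benchmarks: no-enzyme high, DMSO-plus-enzyme low.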
UHRF1 MBD2 ctr: UHRF1 methyl-DNA binding inhibition; inhibition, % at 4.4 µM; UHRF1 binding to methylated oligo, TR-FRET; AID 687016; Q96T88; 370,000 compounds, 0.75% hits; in the data active = inhibition above about 21%;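 note: UHRF1 SRA domain binding a hemimethylated CpG hairpin DNA probe; 0% = median of test compound wells and 100% = reference inhibitor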
Starred values were filed as active, the others as inactive; . = no result shown. The list is not random: actives were taken first. Their share in the collection is about 1.9%.

SMILES	Casp6 inh	LEDGF integ inh	MBD2 DNA inh	NSD2 inh	TDP2 inh	UHRF1 MBD2 ctr
CO[C@@H]1CN(C)C(=O)c2ccc(NC(=O)C3CC3)cc2OC[C@H](C)N(Cc2ccc(F)cc2)C[C@H]1C	4	.	.	.	.	.
COc1cc(O)ccc1C=O	1	-3	2	0	1	27*
CCn1c(SC(C)C(=O)O)nc2sc3c(c2c1=O)CCC3 (stereo not drawn)	.	11	10	19	1	28*
COc1ccc(-c2ccc(-c3nc4ccc(C)cn4c3NC3CCCCC3)cc2OC)cc1	-5	3	0	2	-6	-1
O=C(Nc1nnc(Cc2c[nH]c3ccccc23)s1)c1ccc(Cl)cc1Cl	58*	-9	5	3	-3	4
CC=Cc1ccc2n(c1=O)C[C@@H]1[C@@H](CO)[C@H](C(=O)NCc3cccc(F)c3)[C@H]2N1S(C)(=O)=O (mixture of isomers)	1	.	.	.	.	.
COCCN(C(=O)COC(=O)Cc1coc2cc(C)ccc12)c1c(N)n(Cc2ccccc2)c(=O)[nH]c1=O	52*	7	1	5	15	3
CCc1ccccc1NC(=O)CNC(=O)CCc1nc2sc3c(c2c(=O)[nH]1)CCCC3	36*	2	6	5	-4	2
COc1ccccc1-c1ccc(SCc2cccc(F)c2)nn1	5	-5	-6	-3	-5	58*
CC=Cc1ccc2n(c1=O)C[C@H]1[C@H](CO)[C@@H](C(=O)NCCC)[C@@H]2N1C(=O)C1CC1 (mixture of isomers)	-3	.	.	.	.	.
O=C(CCS(=O)(=O)c1ccc(Br)cc1)N1CCCCCC1	61*	1	-5	10	-4	3
C[C@@H]1CN([C@H](C)CO)C(=O)Cc2cc(NC(=O)C3CC3)ccc2O[C@H]1CN(C)Cc1ccc(C(=O)O)cc1	-3	.	.	.	.	.
C[C@@H]1CN([C@@H](C)CO)C(=O)c2cccc(NC(=O)C3CC3)c2O[C@H]1CN(C)Cc1ccc(C(F)(F)F)cc1	-1	.	.	.	.	.
CCCc1nc2ccc(C(=O)OC)cn2c1Cc1ccccc1C(F)(F)F	4	2	11	.	5	25*
CC1(C)CC(=O)C2=C(C1)NC(=O)CC2	38*	-2	6	0	0	1
CO[C@@H]1CN(C)C(=O)c2ccc(NC(=O)CC(F)(F)F)cc2OC[C@H](C)N(C(C)=O)C[C@H]1C	-3	.	.	.	.	.
COc1ccc(-c2nnn(CC(=O)N(CCO)C(C(=O)NC3CCCC3)c3ccncc3)n2)cc1 (stereo not drawn)	2	1	-2	12	1	1
CO[C@@H]1CN(C)C(=O)c2cc(NC(C)=O)ccc2OC[C@@H](C)N(S(=O)(=O)c2cn(C)cn2)C[C@@H]1C	-1	.	.	.	.	.
C[C@H]1CN([C@@H](C)CO)S(=O)(=O)c2ccc(-c3cncnc3)cc2O[C@H]1CN(C)Cc1cccnc1	-1	.	.	.	.	.
Cc1cnc(CNC(=O)c2ccc3sc([C@@H]4O[C@H](CO)[C@H](O)[C@H](O)[C@H]4O)nc3c2)cn1	-2	5	0	-1	10	-1
COC(=O)c1ccc2nc(-c3ccc(Cl)cc3)c(Cc3ccsc3)n2c1	1	-4	9	.	10	21*
COC(=O)[C@]1(CNC(=O)C(C)(C)C)CC(=O)N(Cc2ccc(Cl)cc2)[C@@H]1c1ccc(OC)cc1	.	5	-1	.	-5	45*
O=S(=O)(Nc1ccc(-c2ccc3nncn3n2)cc1)c1cccc(F)c1	0	-1	9	0	12	24*
O=[N+]([O-])c1ccc2c(c1)N([O-])C1(CCCCC1)[N+]2=O	34	8	-3	84*	4	-2
Oc1c(N=Nc2nn[nH]n2)ccc2ccccc12	94*	14*	-12	.	26*	1
SMILES	Casp6 inh	LEDGF integ inh	MBD2 DNA inh	NSD2 inh	TDP2 inh	UHRF1 MBD2 ctr
COc1ccc(/C(C)=N/Nc2ncc(Cl)cc2Cl)c(O)c1	0	1	6	-5	-2	24*
CCCCCn1c(=O)[nH]c2cc(C(=O)NCc3ccc4c(c3)OCO4)ccc2c1=O	.	-2	2	11	-7	30*
COc1cccc(NC(=O)N2C[C@@H](O)COC[C@@H]3O[C@@H](CC(=O)N(C)C)CC[C@H]32)c1	-2	.	.	.	.	.
COc1ccc(OCCCC(=O)Nc2ccc(N3CCOCC3)cc2)cc1	-1	-1	-2	0	12	-1
COc1ccc(NC(C)=O)cc1NC(C)C(=O)Nc1cccc(S(=O)(=O)N2CCOCC2)c1 (stereo not drawn)	-4	6	-10	-1	10	-1
O=C1CCCC2=C1C(c1ccc(Br)cc1)c1c([nH]c(=S)[nH]c1=O)N2 (stereo not drawn)	.	8	0	0	7	1
CCCCc1c(Cc2cccc(F)c2)ncn1CCc1ccccc1OC	2	10	5	.	-3	21*
O=C(O)/C(=C\c1cccc(F)c1)c1ccc(S(=O)(=O)N2CCCC2)s1	57*	2	2	5	12	-2
COC(=O)CCc1sc(Nc2ccccc2)nc1-c1ccc(OC)cc1	.	-2	4	0	-1	37*
C[C@@H]1CN([C@H](C)CO)C(=O)c2cc(NC(=O)CCCN(C)C)ccc2O[C@@H]1CN(C)C(=O)Nc1ccc(F)cc1	-1	.	.	.	.	.
COc1cc(S(=O)(=O)N(Cc2cccnc2)Cc2ccco2)ccc1-n1cnnn1	9	9	11	8	7	21*
c1cc(CNCCCN2CCOCC2)ccn1	.	-1	-6	.	11	-2
CCOc1cc(CNCc2ccc3c(c2)OCO3)ccc1OC	-2	-5	-3	1	1	3
CN=C(Nc1cccnc1)c1cccc(C(F)(F)F)c1	65*	1	-6	6	4	-6
O=C(Nc1cccc(Oc2ccc(C(=O)O)c(C(=O)O)c2)c1)c1ccc(-c2ccccc2)cc1	42*	9	2	32	-8	-4
COc1ccc(CN(C)C(=O)c2ccc(OCC(=O)Nc3cccc(C(F)(F)F)c3)c(OC)c2)c(OC)c1	57*	-2	3	-2	0	-1
O=C(NNC(=O)c1cc(-c2ccccc2)nc2ccccc12)Nc1cccc(Cl)c1	.	-4	-1	0	-1	81*
O=C(C[C@H]1C[C@H]2c3cc(NC(=O)C4CCC4)ccc3O[C@H]2[C@H](CO)O1)NCc1ccccc1	-5	.	.	.	.	.
CO[C@H]1CN(C)C(=O)c2ccc(NC(=O)NC(C)C)cc2OC[C@H](C)N(CC2CC2)C[C@@H]1C	2	.	.	.	.	.
C[C@H]1CN([C@@H](C)CO)S(=O)(=O)c2ccc(C#Cc3ccc(F)cc3)cc2O[C@H]1CN(C)C(=O)CN(C)C	0	.	.	.	.	.
Cc1ccc(S(=O)(=O)N2CCCCC2)cc1C(=O)Nc1ccc(S(=O)(=O)Nc2ncccn2)cc1	51*	5	2	.	0	16
COc1cc(NC(=O)CNc2cccc(S(=O)(=O)N3CCCC3)c2)cc(OC)c1	-1	-3	1	-1	8	-1
CC=Cc1ccc2n(c1=O)C[C@@H]1[C@@H](CO)[C@H](C(=O)NC3CCCCC3)N(C(=O)C3CC3)[C@H]21 (mixture of isomers)	1	.	.	.	.	.
COc1ccc(NC(=S)N(CCN2CCOCC2)Cc2cc3cc4c(cc3[nH]c2=O)OCCO4)cc1	38*	-6	2	4	-10	1
